The record followed here is ChEMBL document CHEMBL1143821, “Fatty acyl benzamido antibacterials based on inhibition of DnaK-catalyzed protein folding” (J Biol Chem, 2007).

In brackets after ≈: the same amount, converted by molar mass. Activity calls are given as the source filed them. The rule behind the calls is not given here.

Test system in one data set: not listed separately
Description: Inhibition of Escherichia coli MC4100 DnaK assessed as effect on luciferase refolding. In short, it runs like this: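 Firefly luciferase was denatured 1 h at 10 °C in 6.0 M guanidinium chloride with 5 mM DTT, Tris pH 7.4, at 2.08 μM. It was diluted to 10.4 nM into MOPS pH 7.8 buffer with 1 mM ATP, 5 mM MgCl2, 436 nM DnaK, 160 nM DnaJ and 436 nM GrpE, preincubated 10 min with compound, at 10 °C and 30 °C. Activity was read by luminescence after 1 h. IC50 from a one-site competition fit.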
For the compound `CCCCCCCCCCCCCCCC(=O)NCc1ccc(C(=O)N[C@H](C(=O)O)[C@@H](C)CC)cc1`, the IC50 (commonly the concentration needed to halve the response being measured) came out at 1.2 µg/mL (≈ 2.39 µM).
The same measure, in the same setting: the result for `CCCCCCCCCCCC(=O)NCc1ccc(C(=O)N[C@H](C(=O)O)[C@@H](C)CC)cc1` reads 1.9 µg/mL (≈ 4.25 µM); that for `CCCCCCCCCCCCCCCCCC(=O)NCc1ccc(C(=O)N[C@H](C(=O)O)[C@@H](C)CC)cc1`, 2.3 µg/mL (≈ 4.33 µM); that for `CCCCCCCCCCCCCC(=O)NCc1ccc(C(=O)N[C@@H](CCC(N)=O)C(=O)O)cc1`, 11.5 µg/mL (≈ 23.5 µM).
Same read-out and setting: the result for `CCCCCCCCCCCCCC(=O)NCCc1ccc(C(=O)N[C@H](C(=O)O)[C@@H](C)CC)cc1` reads 2.6 µg/mL (≈ 5.32 µM); that for `CCCCCC/C=C\CCCCCCCC(=O)NCc1ccc(C(=O)N[C@H](C(=O)O)[C@@H](C)CC)cc1`, 3.6 µg/mL (≈ 7.19 µM).
On to `CCCCCCCCCCCCCC(=O)NCc1ccc(C(=O)N[C@@H](CC(N)=O)C(=O)O)cc1`, for which the IC50 was 4.6 µg/mL (≈ 9.67 µM).
Turning to `CCCCCCCCCC(=O)NCc1ccc(C(=O)N[C@H](C(=O)O)[C@@H](C)CC)cc1`, the 50% inhibitory concentration (IC50) stood at 40.4 µg/mL (≈ 96.5 µM).

The subject of another data set is Escherichia coli. Nature of the data set: Antimicrobial activity against Escherichia coli MC4100 at 42 degC. Format: functional. In a few lines:
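Liquid growth inhibition in Mueller-Hinton medium, run in triplicate. Compound was dissolved in ethanol/10 mM potassium phosphate pH 7.8, and its concentration was set by absorbance at 236 nm. Varying concentrations were added to mid-log E. coli MC4100 and incubated 24 h at 42 °C, then plated at 37 °C overnight for CFU. MIC = concentration giving 99.9% growth inhibition (NCCLS).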
Consider `CC1(C)S[C@@H]2[C@H](NC(=O)[C@H](N)c3ccccc3)C(=O)N2[C@H]1C(=O)O` [AMPICILLIN], for which the minimum inhibitory concentration (MIC) – broadly, the lowest concentration found to suppress growth – is 14 µg/mL (≈ 40.1 µM).
Regarding `CCCCCCCCCCCCCCCC(=O)NCc1ccc(C(=O)N[C@H](C(=O)O)[C@@H](C)CC)cc1`, 180 µg/mL (≈ 358 µM) was the least that counted as inhibitory (MIC).
`CCCCCCCCCCCC(=O)NCc1ccc(C(=O)N[C@H](C(=O)O)[C@@H](C)CC)cc1` yielded an MIC of 650 µg/mL (≈ 1460 µM).
`CCCCCCCCCCCCCCCCCC(=O)NCc1ccc(C(=O)N[C@H](C(=O)O)[C@@H](C)CC)cc1` displayed an MIC of 3100 µg/mL (≈ 5840 µM).
Still for that read-out and setting: the result for `CCCCCCCCCCCCCC(=O)NCc1ccc(C(=O)N[C@@H](CCC(N)=O)C(=O)O)cc1` reads 2800 µg/mL (≈ 5720 µM); that for `CCCCCCCCCCCCCC(=O)NCCc1ccc(C(=O)N[C@H](C(=O)O)[C@@H](C)CC)cc1`, 640 µg/mL (≈ 1310 µM).
The same measure, in the same setting: the same measure for `CCCCCC/C=C\CCCCCCCC(=O)NCc1ccc(C(=O)N[C@H](C(=O)O)[C@@H](C)CC)cc1`: 1300 µg/mL (≈ 2600 µM); for `CCCCCCCCCCCCCC(=O)NCc1ccc(C(=O)N[C@@H](CC(N)=O)C(=O)O)cc1`: 100 µg/mL (≈ 210 µM).
The same measure, in the same setting: the result for `CCCCCCCCCC(=O)NCc1ccc(C(=O)N[C@H](C(=O)O)[C@@H](C)CC)cc1` reads 490 µg/mL (≈ 1170 µM).

Test system in the next data set: not listed separately
Nature of the data set: Displacement of sigma32 derived peptide from Escherichia coli MC4100 DnaK.
On to `CC(C)C[C@H](NC(=O)[C@H](CC(C)C)NC(=O)[C@H](CCCNC(=N)N)NC(=O)[C@@H](N)CC(N)=O)C(=O)N[C@@H](CC(C)C)C(=O)N[C@H](C(=O)NCC(=O)O)[C@@H](C)O`, for which the IC50 worked out at 1300 nM.

Test system in a further data set: not listed separately
Description: Toxicity against human erythrocytes assessed as hemolytic activity. Format: cell-based, Erythrocyte. In a few lines:
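Human erythrocytes were washed in Tris-buffered saline pH 7.4. Cells at 2.5×10^8 cells/ml were exposed to 3.1–50 μg/ml compound for 30 min at 42 °C with gentle shaking, chilled, and centrifuged. Hemoglobin in the supernatant was read at 550 nm after 10-fold dilution in 0.5% NH4OH. Saponin 100 mg/liter = 100%, phosphate buffer = 0%. EC50 from dose-response curves.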
Consider `CCCCCCCCCCCCCCCC(=O)NCc1ccc(C(=O)N[C@H](C(=O)O)[C@@H](C)CC)cc1`, for which the EC50 (as a rule, the midpoint of the concentration-response curve) turned out to be 50 µg/mL (≈ 99.5 µM).
Still for that read-out and setting: the same measure for `CCCCCCCCCCCC(=O)NCc1ccc(C(=O)N[C@H](C(=O)O)[C@@H](C)CC)cc1`: 400 µg/mL (≈ 896 µM); for `CCCCCCCCCCCCCCCCCC(=O)NCc1ccc(C(=O)N[C@H](C(=O)O)[C@@H](C)CC)cc1`: 30 µg/mL (≈ 56.5 µM).
In the case of `CCCCCCCCCCCCCC(=O)NCc1ccc(C(=O)N[C@@H](CCC(N)=O)C(=O)O)cc1`, the concentration for a half-maximal effect (EC50) was 520 µg/mL (≈ 1060 µM).
On the same count and under the same terms, the result for `CCCCCCCCCCCCCC(=O)NCCc1ccc(C(=O)N[C@H](C(=O)O)[C@@H](C)CC)cc1` reads 35 µg/mL (≈ 71.6 µM).
Still for that read-out and setting: the result for `CCCCCC/C=C\CCCCCCCC(=O)NCc1ccc(C(=O)N[C@H](C(=O)O)[C@@H](C)CC)cc1` reads 250 µg/mL (≈ 499 µM); that for `CCCCCCCCCCCCCC(=O)NCc1ccc(C(=O)N[C@@H](CC(N)=O)C(=O)O)cc1`, above 10 µg/mL; that for `CCCCCCCCCC(=O)NCc1ccc(C(=O)N[C@H](C(=O)O)[C@@H](C)CC)cc1`, above 1000 µg/mL.

A further data set has as its system Escherichia coli. Nature of the data set: Inhibition of Escherichia coli MC4100 DnaK-reduced carboxymethylated lactalbumin complex at >25 uM.
`CC(C)C[C@H](NC(=O)[C@H](CC(C)C)NC(=O)[C@H](CCCNC(=N)N)NC(=O)[C@@H](N)CC(N)=O)C(=O)N[C@@H](CC(C)C)C(=O)N[C@H](C(=O)NCC(=O)O)[C@@H](C)O`: the result was Active.
